Experimental data reported in PMC3710193 (Journal of immunology (Baltimore, Md. : 1950), 2011).
pKd: −log10 of the molar value. Several values for one entry are separate records, joined by “and”; a condition that tells them apart may be missing. Equal values may be shown once.

Assays:
spleen NKT cells [1] = experiment: CFSE proliferation assay of spleen NKT cells; assay type: cell-based, C57BL/6 mice; details: 72 hr, 100, 10 and 1 ng/ml
spleen cells = experiment: Cytometric bead array of 72 hr splenocyte culture supernatants; assay type: cell-based, C57BL/6 mice; details: 72 hr spleen cell cultures, CBA
How it was run: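 C57BL/6 splenocytes (5×10^5/well) pulsed with test glycolipid at 100, 10 or 1 ng/ml and cultured overnight. Medium was then replaced without further glycolipid, and supernatants were harvested at 72 hr. Mean ± SEM of three independent experiments (IL-10: two), each the mean of duplicate cultures.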

NKT cells = experiment: In vivo stimulation of NKT cells, serum cytokines by cytometric bead array; set-up: species or system mice; details: 1 μg i.p.
How it was run: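 Mice received 1 μg test glycolipid i.p. in 200 μL PBS. Serum was collected at 2 and 24 hr, and IFN-γ and IL-4 were quantified by cytometric bead array. Ratio taken as serum IFN-γ at 24 hr over IL-4 at 2 hr. Results combine three independent experiments, 10 mice per group.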

[2] = molecular target: T1, Vβ8.2 NKT TCR (Vα14-Vβ8.2) / CD1d-Ag (Mus musculus, UniProt P11609+Z9CWY5XBV8); experiment: SPR of Vβ8.2 NKT TCR binding to glycolipid-loaded CD1d; details: for ka / kd: SPR kinetic experiment, 25°C, 1:1 Langmuir model
T1 sequence (P11609 22-305 limits assumed): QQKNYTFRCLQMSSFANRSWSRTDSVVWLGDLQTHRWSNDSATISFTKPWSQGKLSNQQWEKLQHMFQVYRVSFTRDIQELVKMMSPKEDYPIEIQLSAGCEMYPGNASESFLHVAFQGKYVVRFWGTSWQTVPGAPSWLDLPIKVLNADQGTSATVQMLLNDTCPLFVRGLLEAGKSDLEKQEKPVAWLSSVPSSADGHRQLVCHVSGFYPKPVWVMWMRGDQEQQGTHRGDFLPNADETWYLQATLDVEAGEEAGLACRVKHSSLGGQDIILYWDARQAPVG
T1 sequence (P01887 21-119): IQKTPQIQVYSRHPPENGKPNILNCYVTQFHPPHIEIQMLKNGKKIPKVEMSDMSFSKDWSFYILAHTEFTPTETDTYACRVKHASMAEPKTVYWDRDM

Vβ7 NKT TCR / CD1d-Ag = experiment: SPR of Vβ7 NKT TCR binding to glycolipid-loaded CD1d; set-up: species or system mouse
How it was run: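 Refolded mouse Vα14-Vβ7 NKT TCR flowed over glycolipid-loaded mouse CD1d (baculovirus-expressed, BirA/His-tagged) captured on streptavidin chips; CD1d-endogenous lipid surface subtracted. 25°C, HEPES buffer pH 7.4, 150 mM NaCl, 0.005% P20. Kinetics: 300–500 RU, 0.19–25 μM, 50 μl/min for 60 s, 1:1 Langmuir fit, duplicate. Steady-state: 2000 RU, 0.039–40 μM, 5 μl/min for 90 s, one-site fit.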

spleen NKT cells [3] = experiment: Intracellular cytokine staining for IFN-γ in spleen NKT cells at 8 hours; assay type: cell-based, C57BL/6 mice; details: highest dose 100 ng/ml, ICS
How it was run: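 Splenocytes from C57BL/6 mice (5×10^5/well) were cultured 8 hr with test glycolipid (100, 10, 1 ng/ml), with Golgistop for the final 4 hr. Four replicate wells were pooled per determination. Cells were surface-stained with glycolipid-loaded CD1d tetramer-PE and anti-TCR-β, fixed, permeabilised and stained for intracellular IFN-γ. Mean ± SEM of three experiments, each the mean of duplicate cultures.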

[4] = Vβ7 TCR, SPR kinetic experiment, 25°C, 1:1 Langmuir model

SMILES | NKT cell proliferation (in words) (spleen NKT cells [1]) | cytokine amounts, fold lower compared to α-GalCer (spleen cells) | ratio of peak IFN-γ response (24 hours) to peak IL-4 response (2 hours) (NKT cells; serum) | serum IFN-γ production in vivo compared to α-GalCer (NKT cells; serum at 2 and 24 hr) | serum IL-4 production in vivo compared to α-GalCer (NKT cells; serum at 2 and 24 hr) | pKd ([2]; KD(eq), Vβ8.2 TCR, steady-state affinity determined in separate experiment) | NKT TCR affinity relative to CD1d-α-GalCer interaction (fold lower) ([2]; Vβ8.2 NKT TCR) | ka ([2]; Vβ8.2 TCR) | kd ([2]; Vβ8.2 TCR) | NKT TCR affinity relative to CD1d-α-GalCer interaction (fold lower) (Vβ7 NKT TCR / CD1d-Ag; Vβ7 NKT TCR) | IFN-γ+ NKT cells (spleen NKT cells [3]) | pKd ([2]; affinity (KD(eq)), Vβ8.2 NKT TCR, response at equilibrium) | ka (Vβ7 NKT TCR / CD1d-Ag; [4]) [M⁻¹ s⁻¹] | kd (Vβ7 NKT TCR / CD1d-Ag; [4]) [s⁻¹]
CCCCCCCCCCCCCCCCCCCCCCCCCC(=O)N[C@@H](CC[C@H]1O[C@H](CO)[C@H](O)[C@H](O)[C@H]1O)[C@H](O)[C@H](O)CCCCCCCCCCCCCC [α-C-GalCer] | little difference in the proliferative response | 2–5 fold | Th1-like bias | lower amounts | lower amounts | ~5.70 and 5.70 | approximately 10 fold | 225000 M⁻¹ s⁻¹ and 225000 ± 41000 M⁻¹ s⁻¹ | 0.29 s⁻¹ and 0.29 ± 0.02 s⁻¹ | approximately 10 fold | ~ 12% |  |  | 
CCCCCCCCCCCCCCCCCCCCCCCCCC(=O)N[C@@H](CO[C@H]1O[C@H](CO)[C@H](O)[C@H](O)[C@H]1O)[C@H](O)[C@H](O)CCCCCCCCCCCCCC [α-GalCer, α-galactosylceramide, reference compound] |  |  |  |  |  |  |  | 162000 M⁻¹ s⁻¹ and 162000 ± 9500 M⁻¹ s⁻¹ | 0.02 s^−1 and 0.02 ± 4.5×10^−4 s^−1 |  | approximately 25% | 6.52 | 231000 ± 31500 | 0.09 ± 0.003
